From ChEMBL document CHEMBL1133361, “Synthesis and biological activity of peptidyl aldehyde urokinase inhibitors” (Bioorg Med Chem Lett, 2000)

How the values were obtained:
[1] = Apparent terminal elimination half-life in rat plasma after administration of 50 mg/kg dose through subcutaneous route; format: ADME, organism-based; design: dose 50 mg/kg, route subcutaneous; details: sc
In short: (§1)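 Rats (n=3) received 50 mg/kg subcutaneously. Plasma was sampled over 24 h after dosing the parent aldehyde, or over 30 h after dosing its carbonate prodrug, with parent and prodrug measured. Levels were quantified by solid-phase extraction and HPLC mass spectrometry, and half-life and Cmax were taken from the concentration-time profile.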

[2] = Total concentration in rat plasma after administration of 50 mg/kg dose through subcutaneous route; details: sc
Plasminogen = Plasminogen (Homo sapiens, UniProt P00747); assay: The compound was tested in vitro for its inhibitory activity against human Plasmin enzyme, activity expressed as IC50
[3] = Area under curve in rat plasma after administration of 50 mg/kg dose through subcutaneous route; details: sc
[4] = Maximum concentration in rat plasma after administration of 50 mg/kg dose through subcutaneous route; format: ADME, organism-based; design: dose 50 mg/kg, route subcutaneous; details: sc; in short: as §1
[5] = Apparent terminal elimination half-life in rat plasma after administration of 50 mg/kg dose through subcutaneous route; details: sc
[6] = Apparent terminal elimination half-life in dog after administration of 20 mg/kg dose through peroral route; format: ADME, organism-based, Canis lupus familiaris; design: dose 20 mg/kg, route oral; details: in vivo, po
In short: (§2)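 Conscious dogs (n=3) were given a single 20 mg/kg oral dose. Plasma drug levels were quantified by solid-phase extraction followed by HPLC mass spectrometry, and elimination half-life, Cmax and AUC were derived from the plasma concentration-time profile.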

[7] = Maximum concentration in rat plasma after administration of 50 mg/kg dose through subcutaneous route; details: sc
[8] = molecular target: Tissue-type plasminogen activator (Homo sapiens, UniProt P00750); assay: The compound was tested in vitro for its inhibitory activity against human t-PA enzyme, activity expressed as IC50
In short: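 Human t-PA (1 nM final) was tested for cleavage of chromogenic substrate Pefachrome t-PA. IC50 was taken as the inhibitor concentration giving 50% inhibition of substrate cleavage.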

[9] = Maximum concentration in dog after administration of 20 mg/kg dose through peroral route; format: ADME, organism-based, Canis lupus familiaris; design: dose 20 mg/kg, route oral; details: in vivo, po; in short: as §2
[10] = Area under curve in dog after administration of 20 mg/kg dose through peroral route; format: ADME, organism-based, Canis lupus familiaris; design: dose 20 mg/kg, route oral; details: in vivo, po; in short: as §2
[11] = molecular target: Urokinase-type plasminogen activator (Homo sapiens, UniProt P00749); assay: The compound was tested in vitro for its inhibitory activity against human urokinase enzyme, activity expressed as IC50
[12] = Apparent terminal elimination half-life in rat plasma after administration of 50 mg/kg dose through subcutaneous route; details: sc; remark: listed apart in the source

Chain of Plasminogen (P00747 97-580 limits assumed): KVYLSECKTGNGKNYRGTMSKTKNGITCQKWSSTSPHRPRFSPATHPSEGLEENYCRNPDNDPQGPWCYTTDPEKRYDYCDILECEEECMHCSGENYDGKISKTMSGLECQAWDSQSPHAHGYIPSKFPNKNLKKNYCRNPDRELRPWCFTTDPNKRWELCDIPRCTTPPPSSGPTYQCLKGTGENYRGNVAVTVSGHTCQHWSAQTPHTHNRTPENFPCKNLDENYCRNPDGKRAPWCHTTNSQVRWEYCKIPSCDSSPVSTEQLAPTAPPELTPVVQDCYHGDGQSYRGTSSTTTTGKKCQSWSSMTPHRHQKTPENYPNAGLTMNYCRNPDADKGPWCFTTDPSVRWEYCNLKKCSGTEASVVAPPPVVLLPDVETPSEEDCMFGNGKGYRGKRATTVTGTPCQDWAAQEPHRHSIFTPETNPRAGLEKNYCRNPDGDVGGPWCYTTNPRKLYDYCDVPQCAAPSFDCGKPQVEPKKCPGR
Chain of Plasminogen (P00747 581-810 limits assumed): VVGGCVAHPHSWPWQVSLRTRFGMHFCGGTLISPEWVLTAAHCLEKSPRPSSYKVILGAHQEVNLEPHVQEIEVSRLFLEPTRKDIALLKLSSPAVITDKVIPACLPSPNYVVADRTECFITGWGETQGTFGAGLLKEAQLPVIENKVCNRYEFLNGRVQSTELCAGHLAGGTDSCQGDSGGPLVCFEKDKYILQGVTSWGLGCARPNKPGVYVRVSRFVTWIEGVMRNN
Chain of Tissue-type plasminogen activator (P00750 whole entry): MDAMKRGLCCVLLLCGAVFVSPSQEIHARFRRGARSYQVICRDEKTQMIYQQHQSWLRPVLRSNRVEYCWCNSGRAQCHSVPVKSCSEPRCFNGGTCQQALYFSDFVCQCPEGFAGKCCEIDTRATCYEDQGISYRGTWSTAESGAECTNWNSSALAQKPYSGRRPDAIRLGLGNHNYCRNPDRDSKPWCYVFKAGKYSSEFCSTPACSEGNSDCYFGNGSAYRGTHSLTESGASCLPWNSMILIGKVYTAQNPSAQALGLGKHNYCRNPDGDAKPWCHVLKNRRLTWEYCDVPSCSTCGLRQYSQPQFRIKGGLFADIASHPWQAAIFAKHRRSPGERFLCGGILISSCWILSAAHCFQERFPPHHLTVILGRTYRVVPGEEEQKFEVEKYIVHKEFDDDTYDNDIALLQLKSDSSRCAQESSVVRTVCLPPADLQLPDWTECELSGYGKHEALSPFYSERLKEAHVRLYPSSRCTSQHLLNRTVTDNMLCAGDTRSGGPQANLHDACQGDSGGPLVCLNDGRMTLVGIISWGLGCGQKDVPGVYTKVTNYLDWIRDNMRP

Row | SMILES | IC50 (Plasminogen) [µM] | IC50 [8] [µM] | IC50 [11] [µM] | further results
1 | CC(C)COC(=O)N[C@H](CO)C(=O)N[C@@H](C)C(=O)N[C@H]1CCCN(C(=N)N)C1O.O=C(O)C(F)(F)F (some centres not stated) | 1.46 | > 2.5 | 0.0231 | half-life [1]: 5 h; Tmax [2]: 2.33 h; AUC [3]: 44.5 µg·h/mL; Cmax [4]: 4.7 µg/mL; half-life [5]: 5 h; half-life [6]: 0.85 h; Cmax [7]: 4.7 µg/mL; Cmax [9]: 22.9 µg/mL; AUC [10]: 38.9 µg·h/mL
2 | C[C@H](NC(=O)[C@@H](CO)NS(=O)(=O)Cc1ccccc1)C(=O)N[C@H]1CCCN(C(=N)N)C1O (some centres not stated) | 0.275 | > 2.5 | 0.0051 | –
3 | C[C@@H](NC(=O)[C@@H](CO)NC(=O)OCc1ccccc1)C(=O)N[C@H]1CCCN(C(=N)N)C1O (some centres not stated) | > 2.5 | > 2.5 | > 2.5 | –
4 | C[C@H](NC(=O)[C@@H](CO)NC(=O)OCc1ccccc1)C(=O)N[C@H]1CCCN(C(=N)N)C1O (some centres not stated) | 0.904 | > 2.5 | – | –
5 | C[C@H](NC(=O)[C@@](C)(CO)NC(=O)OCc1ccccc1)C(=O)N[C@H]1CCCN(C(=N)N)C1O (some centres not stated) | > 2.5 | > 2.5 | > 2.5 | –
6 | CC(C)COC(=O)N[C@H](COC(=O)O)C(=O)N[C@@H](C)C(=O)N[C@H]1CCCN(C(=N)N)C1O.O=C(O)C(F)(F)F (some centres not stated) | – | – | – | Tmax [2]: 2.67 h; AUC [3]: 38.6 µg·h/mL; Cmax [7]: 2.3 µg/mL; half-life [12]: 10.7 h
7 | N=C(N)N1CCC[C@H](NC(=O)C2CCN2C(=O)[C@@H](CO)NC(=O)OCc2ccccc2)C1O (some centres not stated) | 0.482 | > 2.5 | 0.011 | –
8 | C[C@H](NC(=O)[C@@H](CO)NS(=O)(=O)c1ccccc1)C(=O)N[C@H]1CCCN(C(=N)N)C1O (some centres not stated) | 1.17 | > 2.5 | – | –
9 | C[C@H](NC(=O)[C@@H](CO)NS(=O)(=O)CCc1ccccc1)C(=O)N[C@H]1CCCN(C(=N)N)C1O (some centres not stated) | 0.367 | > 2.5 | 0.0031 | –
10 | N=C(N)N1CCCC(NC(=O)[C@H]2CCCN2C(=O)C(CO)NC(=O)OCc2ccccc2)C1O (some centres not stated) | 0.125 | > 2.5 | – | –
11 | CC(O)[C@@H](NC(=O)OCc1ccccc1)C(=O)N[C@@H](C)C(=O)N[C@H]1CCCN(C(=N)N)C1O (some centres not stated) | 0.699 | > 2.5 | 0.261 | –
12 | N=C(N)N1CCC[C@@H](NC(=O)[C@H]2CCCCN2C(=O)[C@@H](CO)NC(=O)OCc2ccccc2)C1O (some centres not stated) | – | > 2.5 | 0.101 | –
